From PubChem BioAssay
hERG protect = shields human hERG channel from block by proarrhythmic agents; CHO-hERG, FluxOR thallium flux, dofetilide IC70 present; activation (rescue from dofetilide block), less the hit threshold, % at 10 µM; 0.51% of 310,000 active; AID 1511;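 active means activation above the mean of controls blocked by dofetilide plus 5 SD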;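 further: thallium influx through hERG after potassium depolarization seen as dye fluorescence rise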
KCNQ1 act = potentiates or activates the human KCNQ1 potassium channel; B-score at 10 µM; AID 2648; P51787; 0.35% of 310,000 active; CHO-K1 KCNQ1, thallium flux FluxOR fluorescence; hits give high values;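 active means fluorescence ratio B-score, a plate-corrected score, at least three library SD, with initial intensity B-score within 5 SD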
Target sequence (P51787 whole entry, looked up): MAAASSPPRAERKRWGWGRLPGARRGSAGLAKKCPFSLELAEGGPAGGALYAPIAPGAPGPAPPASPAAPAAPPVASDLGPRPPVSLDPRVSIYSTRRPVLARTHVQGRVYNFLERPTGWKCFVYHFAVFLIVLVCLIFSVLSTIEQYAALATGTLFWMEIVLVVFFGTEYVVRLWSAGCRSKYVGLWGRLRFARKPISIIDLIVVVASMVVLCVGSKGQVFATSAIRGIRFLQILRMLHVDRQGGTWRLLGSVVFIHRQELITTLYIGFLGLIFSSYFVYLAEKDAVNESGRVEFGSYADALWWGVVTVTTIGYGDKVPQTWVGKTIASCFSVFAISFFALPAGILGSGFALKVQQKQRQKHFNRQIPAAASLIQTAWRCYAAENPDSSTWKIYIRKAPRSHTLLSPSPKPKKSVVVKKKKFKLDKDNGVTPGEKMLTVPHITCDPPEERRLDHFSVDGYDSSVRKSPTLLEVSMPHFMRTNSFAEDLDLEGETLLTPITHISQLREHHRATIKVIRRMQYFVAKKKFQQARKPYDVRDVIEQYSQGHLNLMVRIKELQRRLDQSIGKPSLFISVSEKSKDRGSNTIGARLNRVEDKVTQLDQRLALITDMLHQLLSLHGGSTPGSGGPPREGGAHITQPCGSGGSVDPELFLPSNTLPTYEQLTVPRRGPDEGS
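System: CHO-K1 cells stably expressing KCNQ1 / Medium: assay buffer for compound exposure, DMSO matched across wells / Reagent: thallium- and potassium-containing depolarizing buffer / Compound: one concentration, matched DMSO / Incubation: 20 min compound pretreatment at room temperature / Measured by: kinetic FluxOR fluorescence, 10 s baseline plus 110 s post-stimulus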
Kir21 inh = blocks the mouse Kir2.1 inward-rectifier potassium channel. P35561. B-score at 10 µM. HEK293-Kir2.1, FluxOR thallium flux fluorescence; hits give low values. 0.85% of 310,000 active;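 active means fluorescence ratio B-score at or below minus 3 SD of library scores, with starting-brightness B-score within 2 SD, cut at about -4.2 in these data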;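 further: channel flux triggered by added potassium and thallium sulfate stimulus; B-score of peak minus minimum fluorescence over baseline after thallium stimulus; more negative B-score means stronger Kir2.1 block with less thallium influx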
KCNK3 block = human KCNK3 channel inhibition, primary screen; CHO-KCNK3 thallium flux, FluxOR fluorescence; hits give low values; B-score at 10 µM; 0.84% of 340,000 active; AID 602410;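 active means B-score under library mean minus 4 SD, starting fluorescence ratio at most library mean plus 5 SD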;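 further: more negative B-score means stronger inhibition of thallium flux through KCNK3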
KCNQ1 block = blocks the human KCNQ1 potassium channel. P51787. CHO-K1 KCNQ1, FluxOR thallium flux fluorescence; hits give high values. B-score at 10 µM. 1.3% of 310,000 active. AID 2642;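 active means compounds whose thallium flux B-score, printed positive for inhibition, exceeds three library SD while starting fluorescence stays within three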;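 further: channel opened by potassium depolarization with thallium stimulus after 20 min compound exposure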
KCNK9 block = blocks the human KCNK9 two-pore domain potassium channel | Q9NPC2 | HEK293 KCNK9, FluxOR thallium flux fluorescence; hits give low values | B-score at 10 µM | 1.2% of 310,000 active | AID 488922;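 active means ratio B-score over 3 SD below the library mean, with starting fluorescence within 5 SD of its mean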;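 further: negative B-score means less thallium flux so channel inhibition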
A number is an active result; n = inactive; x = no result shown. Most compounds without a hit are left out; they make up all but 3.7% or so of the library.

SMILES | hERG protect | KCNQ1 act | Kir21 inh | KCNK3 block | KCNQ1 block | KCNK9 block
CCOc1ccccc1CN1CCNC(=O)C1CC(=O)NCCc1ccccn1 (centres undefined) | n | n | n | n | n | n
O=[N+]([O-])c1ccc(C2=NN(c3ccccc3)C(c3ccco3)C2)cc1 (centres undefined) | n | n | n | n | 8 | n
Cc1c(C(=O)N(C)C2CCCCC2)sc2ncnc(N3CCN(c4ccccc4F)CC3)c12 | n | n | n | n | n | n
Cc1[nH][nH]c(=O)c1C(c1ccc(-c2cccc(Cl)c2)o1)c1c(C)[nH][nH]c1=O | n | n | -6.62 | n | n | n
CCOc1ccc(OCC(=O)Nc2nccs2)cc1 | n | n | n | n | n | n
COc1cc(-c2cc(C(=O)Nc3c(Cl)cc(Cl)cc3Cl)c3ccccc3n2)cc(OC)c1OC | n | n | n | n | 7 | n
COC(=O)c1ccc(C2N=C(c3cccs3)CC(c3ccccc3O)N2)cc1 (centres undefined) | n | n | n | n | 7 | n
O=Cc1s/c(=N\S(=O)(=O)c2ccccc2)n(CCCCl)c1Cl | 7.4 | n | n | n | n | n
CC(=O)Nc1ccc(Nc2nc(C)c([N+](=O)[O-])c(Nc3ccc(NC(C)=O)cc3)n2)cc1 | n | n | n | n | n | n
COc1cccc(CC(=O)OC(C)C(=O)Nc2ncc(Cl)cc2Cl)c1 (centres undefined) | n | n | -4.5 | n | n | n
O=C(OCc1c(-c2ccccc2)ncc2ccccc12)c1cccc(Br)c1 | x | x | x | n | x | x
CCC(C)(C)n1nnnc1C(c1ccc(C)cc1)N(Cc1ccco1)Cc1cccs1 (centres undefined) | n | n | n | n | n | -6.95
O=C(NN1C(=O)C2C3C=CC(C3)C2C1=O)c1cccc(Cl)c1 (centres undefined) | n | n | n | n | n | n
COCCNC(=O)c1ccc(NC(=O)C2(c3ccccc3)CCCC2)cc1 | 7.5 | n | n | n | n | n
COc1ccc(-c2csc3ncnc(N4CCN(c5cccc(Cl)c5)CC4)c23)cc1 | n | n | n | n | 6 | n
Cc1ccc(C(=O)N(CCc2ccccc2)Cc2ccccc2)cc1S(=O)(=O)N1CCOCC1 | x | x | x | n | x | x
Oc1c(Cl)cc(Cl)cc1/C=N/c1nc(-c2ccc(Cl)cc2)cs1 | n | n | n | n | n | n
CC1(C)Nc2ccc(O)cc2-c2c1ssc2=S | n | n | -11.6 | n | n | n
CCCSc1nnc(NC(=O)c2sc3nc(-c4cccs4)ccc3c2N)s1 | n | n | n | n | n | n
O=C(/C=C/c1ccc(Cl)cc1)NC(=S)Nc1ccc(CN2CCOCC2)cc1 | n | n | n | n | n | n
CC1Cc2ccccc2N1C(=O)Cn1c(=O)oc2cc(S(=O)(=O)N3CCCCC3)ccc21 (centres undefined) | n | n | n | n | n | -7.2
O=C1CCCN1CCCN1CC(C(=O)N(CCO)Cc2ccccc2)CCC1=O (centres undefined) | n | n | n | n | n | n
Nn1c(SCC(=O)Nc2ccccc2)nnc1C1CCCCC1 | n | n | n | n | n | n
CCCn1nc(C(=O)Nc2ccc3c(c2)OCO3)c2ccccc2c1=O | x | x | x | n | x | x
O=[N+]([O-])c1ccc(Nc2ccc3ccccc3c2)nc1 | 5.5 | n | n | n | n | n
SMILES | hERG protect | KCNQ1 act | Kir21 inh | KCNK3 block | KCNQ1 block | KCNK9 block
CCN(CC)c1c([N+](=O)[O-])c(=O)n(C)c2ccccc12 | n | n | n | n | n | n
Cc1nnc(SCC(=O)Nc2cccc(S(=O)(=O)N(C)c3ccccc3)c2)s1 | n | n | n | n | 6 | n
NCCSc1c(-c2ccc(Cl)cc2)[nH]c2ccccc12 | n | n | -9.9 | n | n | -7.3
CCN(CC(=O)Nc1c(F)cccc1F)C(=O)c1ccc(C(F)(F)F)cc1 | n | n | n | n | n | -7.89
Cc1ccc(S(=O)(=O)N2CCC[C@H]2C(=O)NC2=NCCS2)cc1 | x | x | x | n | x | x
COc1ccc(-c2csc3ncnc(N4CCN(S(=O)(=O)c5ccc(Cl)s5)CC4)c23)cc1 | n | n | n | n | n | n
CC(C)(C)c1ccc(C(=O)NNc2ncccc2-n2cccc2)cc1 | n | n | n | n | 7 | n
CCOc1ccccc1NC(=O)CC(O)(C(F)(F)F)C(F)(F)F | n | n | n | n | 6 | n
CCOC(=O)N1CCN(C(=O)COC(=O)c2cc(Cl)cc(Cl)c2)CC1 | x | x | x | n | x | x
Cc1ccc(C(C(=O)NC2CCCC2)N(C(=O)c2csnn2)C2CCCC2)o1 (centres undefined) | n | n | n | n | n | n
O=c1ccc(Cl)nn1-c1ccccc1 | n | n | n | n | n | n
Cc1cc(O)cc(C)c1NS(=O)(=O)c1ccc2ccccc2c1 | n | n | -6.6 | n | n | n
CCOC(=O)c1c(CSc2ccccc2)n(C)c2ccc(O)c(CN3CCOCC3)c12 | n | n | -5.4 | n | n | n
Cc1n[nH]c(C)c1CNCc1c(C(=O)N2CCCCCCC2)nc2ccc(Cl)cn12 | n | n | n | n | n | n
CS(=O)(=O)N(CC(=O)N1CCOCC1)c1cc(C(F)(F)F)ccc1Cl | 7.3 | n | n | n | n | n
CC(C)NCC(O)COc1cccc2[nH]ccc12 (centres undefined) | x | x | x | n | x | x
CN(c1ccccc1)S(=O)(=O)c1cccc(NC(=O)COc2cccc([N+](=O)[O-])c2)c1 | x | x | x | -9.88 | x | x
CNC(=O)c1nnsc1S(=O)(=O)c1ccc(Cl)cc1 | n | n | -8.7 | n | n | n
CC(=O)c1ccc(NC(=O)CCn2c(=S)oc3ccccc32)cc1 | n | n | n | n | n | n
CCCCn1nc(C(=O)N[C@@H](CCSC)c2nc3ccccc3[nH]2)c2ccccc2c1=O | n | n | n | n | n | -7.46
O=C(NNC(=O)c1ccccc1-n1cccc1)c1ccc(Cl)cc1 | n | n | n | n | n | n
C=CCc1ccccc1Oc1cc(F)nc(N)n1 | n | n | n | n | n | n
CCCCn1c(-c2ccccc2)cnc1SCC(=O)NCCc1ccc(OC)c(OC)c1 | n | n | -6.3 | n | n | n
S=c1[nH]nc(-c2ccco2)n1/N=C/c1cccc(Cl)c1Cl | n | 15 | n | n | n | n
COc1ccccc1C(=O)NNC(=O)C(=O)Nc1ccc(C)cc1 | 47.0 | n | n | n | n | n
